Here are results for 14 compounds from PubChem BioAssay.

A short description of test [1]: inhibitors of TNFa-induced NFkB p65 translocation, primary screen, imaging, HUVEC, MLSMR starter and 10KST1 sets (AID 438).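 For inhibition: signal is the nuclear over cytoplasmic p65 intensity ratio per well.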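 Note: compound added about 3h40 before a 20 min TNFalpha stimulation.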 To be noted: HUVEC TNFa-induced p65 nuclear translocation; cell count: measured here: nuclei count (cytotoxicity indicator), at 2.08 µM; inhibition: at 2 µM, stronger effect = higher value, 0% TNFa-plus-vehicle, 100% no-TNFa wells.
Test [2] is described as follows: inhibitors of mutant huntingtin aggregation, primary screen, imaging, exon1htt(103Q)mCFP cells, high-content imaging (AID 483;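 active = visual image review flags a hit and inhibition of aggregation exceeds 20%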;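 note: compound exposure lasted 3 days before fixation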;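 for nuclei count: percent of the per-plate median nuclei count of sample wells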). To be noted: exon1htt(103Q)mCFP cell line, aggregate imaging, at 2 µM; inhibition of aggregation: stronger effect = higher value; nuclei count: measured here: cell count, toxicity.
Test [3] can be described thus: inhibitors of E-selectin induction by TNFa, primary screen, imaging, HUVEC, immunofluorescence, MLSMR starter and 10KST1 sets (AID 487;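 active = visually confirmed hit in the image check and inhibition above 20%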;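 for inhibition: signal is fraction of cell area covered by stained E-selectin grains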;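 for nuclei count: 100% = median nuclei count of all wells on the same plate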). To be noted: HUVEC TNFalpha-induced E-selectin immunofluorescence imaging, at 2 µM; inhibition: stronger effect = higher value; nuclei count: measured here: cell number, toxicity.
The target of test [4] is Voltage-gated potassium channel subunit beta-2 (Rattus norvegicus) (UniProt P62483). In words: KvBeta enzyme negative modulators, primary screen, biochemical, NADPH fluorescence (AID 622;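 active = fluorescence slope higher than the sample average by over 3 SD, cut at about -0.22 in these data, passing the limit was not always enough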;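 note: slope of raw intensity against log time taken from 70 to 1610 s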). To be noted: recombinant KvBeta, 4-cyanobenzaldehyde reduction, at 10 µM, stronger effect = higher value.
Test [5] has the same target. In words: KvBeta positive modulators, primary screen, biochemical, NADPH fluorescence (AID 623;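 active = NADPH fluorescence slope more negative than the mean of all samples by about 3 SD, 99.7% confidence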;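 note: fluorescence intensity change per second fitted from 20 to 320 s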). To be noted: Recombinant KvBeta, NADPH fluorescence decrease slope, 10 min; at 10 µM; stronger effect = lower value.
Test [6] addresses Muscarinic acetylcholine receptor M4 (Homo sapiens) (UniProt P08173). In words: compounds altering M4/GIRK thallium flux, either direction, primary screen, M4 allosteric agonist project, cell-based, HEK293 M4/GIRK, BTC-AM (AID 625;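 active = fluorescence slope after compound addition differing from the mean of all tested samples at 99.7% confidence, mostly higher but some lower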;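 note: thallium influx through GIRK channels coupled to M4 in HEK293 cells with BTC-AM dye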). To be noted: at 10 µM, actives lie on both sides. A digest of the protocol:
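Assay system: HEK293 cells with M4 receptor and GIRK channels / Controls: carbachol and DMSO controls / Schedule: 1 h dye loading, 2 min kinetic read / Technique: kinetic fluorescence with BTC-AM dye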

The nature of test [7]: inhibitors of Sendai virus-induced IRF3 signaling, primary screen, TLR/RLR signaling modifier project, cell-based, Sendai virus stimulus, luciferase, 10K MLSCN set (AID 602276;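 active = inhibition at or above 50% at 10 µM; inactive = inhibition below 50%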;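 note: firefly luciferase from ISG56 promoter only with Renilla not read in this screen; 0% = Sendai virus plus DMSO and 100% = medium plus DMSO without virus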). To be noted: HEK293 RL24 IRF3 luciferase reporter, at 10 µM, stronger effect = higher value. A general note: Reporter assays use an easily measured gene product as a stand-in for the process of interest.
The nature of test [8]: inhibitors of poly I:C-induced TLR3 signaling, primary screen, cell-based, poly I:C stimulus, luciferase, 10K MLSCN set (AID 602277;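 active = inhibition of the reporter signal at or above 50%; inactive = inhibition below 50%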). To be noted: HEK293-TLR3 RL24 IRF3 luciferase reporter, at 10 µM, stronger effect = higher value.

Activity calls are given as the source filed them.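 Rule for the calls, unless noted: active = inhibition above 20% together with a positive visual image hit; inconclusive = visual image hit but inhibition not above 20%; inactive = no visual image hit.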

By inhibition is commonly meant the relative decrease from the control value, in per cent.

Sequence of Voltage-gated potassium channel subunit beta-2 (Rattus norvegicus) (P62483 whole entry, looked up): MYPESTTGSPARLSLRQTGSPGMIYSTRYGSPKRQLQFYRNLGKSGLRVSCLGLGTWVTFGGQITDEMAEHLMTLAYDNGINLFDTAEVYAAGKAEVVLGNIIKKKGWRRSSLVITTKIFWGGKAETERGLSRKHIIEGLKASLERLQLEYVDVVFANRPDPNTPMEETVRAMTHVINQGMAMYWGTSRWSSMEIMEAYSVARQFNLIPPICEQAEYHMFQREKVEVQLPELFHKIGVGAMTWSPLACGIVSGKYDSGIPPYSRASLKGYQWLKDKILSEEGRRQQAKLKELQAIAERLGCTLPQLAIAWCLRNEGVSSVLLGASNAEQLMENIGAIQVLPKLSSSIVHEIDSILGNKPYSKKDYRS
Sequence of Muscarinic acetylcholine receptor M4 (Homo sapiens) (P08173 whole entry, looked up): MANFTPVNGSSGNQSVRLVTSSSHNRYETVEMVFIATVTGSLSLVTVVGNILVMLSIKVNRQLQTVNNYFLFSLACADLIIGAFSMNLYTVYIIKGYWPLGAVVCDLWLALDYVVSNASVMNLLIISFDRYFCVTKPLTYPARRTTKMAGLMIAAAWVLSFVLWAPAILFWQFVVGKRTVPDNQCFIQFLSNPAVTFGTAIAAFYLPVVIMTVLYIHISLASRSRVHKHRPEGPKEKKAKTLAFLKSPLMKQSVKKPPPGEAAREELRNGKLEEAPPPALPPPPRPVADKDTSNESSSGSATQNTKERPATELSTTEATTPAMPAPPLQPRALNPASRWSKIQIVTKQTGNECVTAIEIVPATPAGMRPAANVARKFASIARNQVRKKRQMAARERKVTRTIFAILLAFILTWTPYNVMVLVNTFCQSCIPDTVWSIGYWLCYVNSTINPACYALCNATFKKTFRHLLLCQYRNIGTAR

On to `CC(C)NC(=O)c1ccccc1NC(=O)c1ccccc1N(C)S(C)(=O)=O`, for which the cell count in test [1] came to 554. The inhibition in test [1] is 25% (inactive); in test [3], -155% (inactive); in test [7], 10.6% (inactive); in test [8], 13.7% (inactive). The inhibition of aggregation in test [2] was 6.8% (inactive). The nuclei count in test [2] is 104%; in test [3], 101%. In addition, the fluorescence slope in test [4] was -0.456 (inactive); in test [6] it was 0.00572 (inactive). The NADPH fluorescence slope in test [5] is -5.7e-05 (inactive).

With `Cn1c(SC/C=C/c2ccccc2)nnc1-c1cnccn1`, in test [1], the cell count was 630. Further, the inhibition was 1.1% (inactive) in test [1], 6.2% (inactive) in test [3], -12.1% (inactive) in test [7] and -35% (inactive) in test [8]. Further, the inhibition of aggregation in test [2] was -4.5% (inactive). Moreover, the nuclei count in test [2] is 114%; in test [3], 95.1%. Moreover, the values for the fluorescence slope in test [4] and in test [6] were -0.572 (inactive) and 0.00503 (inactive), respectively. In test [5], the NADPH fluorescence slope was 2.7e-05 (inactive).

Regarding `CS(=O)(=O)N(CC(=O)N1CCCCCC1)c1ccccc1`, in test [1], the cell count was determined as 324. For the same compound, the inhibition in test [1] is -0.2% (inactive); in test [3], -11.6% (inactive); in test [7] it was 11.4% (inactive); in test [8], 8.59% (inactive). In addition, the inhibition of aggregation in test [2] is 1.9% (inactive). Besides, the results for the nuclei count in test [2] and in test [3] were 82.8% and 106%, respectively. The fluorescence slope in test [4] is -0.452 (inactive); in test [6], 0.00505 (inactive). In addition, in test [5], the NADPH fluorescence slope is -3.4e-05 (inactive).

As for `COC(=O)c1oc2ccc(Br)cc2c1NC(=O)CN1CCN(C)CC1`, the cell count in test [1] stood at 240. In addition, the inhibition was 6% (inactive) in test [1], 30.2% (inactive) in test [3], 1.64% (inactive) in test [7] and 6.76% (inactive) in test [8]. Also, the inhibition of aggregation in test [2] was -3.2% (inactive). For the same compound, the nuclei count in test [2] was determined as 94.6%; in test [3] it was 85.6%. Also, the fluorescence slope in test [4] is -0.589 (inactive); in test [6], 0.00465 (inactive). Besides, the NADPH fluorescence slope in test [5] was 1.6e-05 (inactive).

For the compound `CCOCCCNc1ncnc2c1[nH]c1ccccc12`, the cell count in test [1] was determined as 252. Further, the inhibition is 7.8% (inactive) in test [1], -49.2% (inactive) in test [3], -24.7% (inactive) in test [7] and -100% (inactive) in test [8]. Moreover, in test [2], the inhibition of aggregation was -7.5% (inactive). The nuclei count in test [2] came to 72.9%; in test [3], 109%. Also, the fluorescence slope in test [4] is -0.513 (inactive); in test [6], 0.00341 (inactive). Further, the NADPH fluorescence slope in test [5] was -0.000137 (inactive).

For the compound `Nc1nc2ccccc2n1/N=C/c1ccc(Br)cc1`, the cell count in test [1] was found to be 334. Moreover, the inhibition in test [1] is -2.9% (inactive); in test [3], 12.6% (inactive); in test [7], -55% (inactive); in test [8] it was -127% (inactive). Besides, the inhibition of aggregation in test [2] is -2.4% (inactive). The nuclei count in test [2] is 87.2%; in test [3] it was 92.2%. Besides, the fluorescence slope in test [4] is -0.47 (inactive); in test [6], 0.00585 (inactive). Also, the NADPH fluorescence slope in test [5] was -3.8e-05 (inactive).

Turning to `Cc1ccc(C)c(C(=O)NC2CC(C)(C)NC(C)(C)C2)c1`, in test [1], the cell count stood at 690. Further, the inhibition in test [1] is 0.8% (inactive); in test [3], -8.2% (inactive); in test [7], -2.48% (inactive); in test [8], 9.21% (inactive). Further, the inhibition of aggregation in test [2] is 14% (inactive). The nuclei count in test [2] worked out at 94%; in test [3], 96%. In addition, the fluorescence slope was -0.578 (inactive) in test [4] and 0.00855 (inactive) in test [6]. Also, the NADPH fluorescence slope in test [5] is -5.3e-05 (inactive).

Take `O=S(=O)(NCC1CCCO1)c1ccc(S(=O)(=O)N2CCc3ccccc3C2)cc1` (centres undefined): the cell count in test [1] is 685. In addition, the inhibition in test [1] was -4.3% (inactive); in test [3], -132% (inactive); in test [7], 19.5% (inactive); in test [8], 19.5% (inactive). For the same compound, the inhibition of aggregation in test [2] was -21.6% (inactive). Further, the nuclei count in test [2] turned out to be 97.8%; in test [3], 140%. Further, the fluorescence slope in test [4] was -0.525 (inactive); in test [6], 0.00466 (inactive). Also, the NADPH fluorescence slope in test [5] is -3.8e-05 (inactive).

As to `Cn1c(=O)c(NC(=O)c2ccccc2)c2n(c1=S)CCCCC2`, in test [1], the cell count turned out to be 359. The inhibition in test [1] was -5.7% (inactive); in test [3], -17% (inactive); in test [7] it was 16.3% (inactive); in test [8], 20% (inactive). In test [2], the inhibition of aggregation was 13.7% (inactive). The results for the nuclei count in test [2] and in test [3] were 95.3% and 107%, respectively. Besides, the fluorescence slope was -0.57 (inactive) in test [4] and 0.00647 (inactive) in test [6]. In addition, the NADPH fluorescence slope in test [5] was -1.1e-05 (inactive).

On to `O=C(COC(=O)Cc1cccc(C(F)(F)F)c1)NCC1CCCO1` (centres undefined), for which the cell count in test [1] is 704. For the same compound, the inhibition in test [1] was 3.3% (inactive); in test [3], -199% (inactive); in test [7], -6.76% (inactive); in test [8], 2.06% (inactive). Further, the inhibition of aggregation in test [2] was 3% (inactive). Besides, the values for the nuclei count in test [2] and in test [3] were 106% and 134%, respectively. Besides, the fluorescence slope in test [4] is -0.497 (inactive); in test [6] it was 0.00505 (inactive). Further, the NADPH fluorescence slope in test [5] is -0.000214 (inactive).

Consider `CCOc1cc(C2C(C(=O)c3ccccc3)=C(C(=O)OC)Nc3nnnn32)ccc1O` (centres undefined), for which the cell count in test [1] amounted to 351. For the same compound, the inhibition in test [1] is -7.9% (inactive); in test [3], -69.2% (inactive); in test [7], 0.723% (inactive); in test [8] it was 11.1% (inactive). Further, the inhibition of aggregation in test [2] was 0% (inactive). Moreover, the nuclei count worked out at 110% in test [2] and 157% in test [3]. The fluorescence slope is -0.52 (inactive) in test [4] and 0.00584 (inactive) in test [6]. Besides, the NADPH fluorescence slope in test [5] was -3.5e-05 (inactive).

As to `COc1ccc(N(CC(=O)NC2CCCC2)C(=O)Cn2nnc(-c3ccc(C)cc3)n2)cc1`, in test [1], the cell count came to 465. Besides, the inhibition in test [1] was -3.9% (inactive); in test [3] it was -65.7% (inactive); in test [7] it was -14.1% (inactive); in test [8], 0.19% (inactive). Also, the inhibition of aggregation in test [2] was 8.3% (inactive). Moreover, the nuclei count came out at 90.6% in test [2] and 106% in test [3]. For the same compound, the fluorescence slope in test [4] was -0.587 (inactive); in test [6] it was 0.00452 (inactive). Also, the NADPH fluorescence slope in test [5] is 8e-06 (inactive).

As for `COC(=O)c1sccc1NC(=O)c1ccncc1`, the cell count in test [1] was 467. For the same compound, the inhibition in test [1] is 5.7% (inactive); in test [3] it was -36.5% (inactive); in test [7], 12% (inactive); in test [8], -9.7% (inactive). Besides, the inhibition of aggregation in test [2] is 7.5% (inactive). The nuclei count in test [2] was 103%; in test [3], 122%. Also, the figures for the fluorescence slope in test [4] and in test [6] were -0.49 (inactive) and 0.00518 (inactive), respectively. Besides, the NADPH fluorescence slope in test [5] is -3.8e-05 (inactive).

Take `CCCNS(=O)(=O)c1ccc(OCC(=O)Nc2ccccc2F)cc1`: in test [1], the cell count is 408. Besides, the inhibition in test [1] was 8.2% (inactive); in test [3], -57.2% (inactive); in test [7] it was 19.7% (inactive); in test [8], 15.2% (inactive). Besides, the inhibition of aggregation in test [2] was -23% (inactive). In addition, the nuclei count in test [2] was determined as 99.5%; in test [3], 100%. Further, the fluorescence slope was -0.557 (inactive) in test [4] and 0.00506 (inactive) in test [6]. Besides, in test [5], the NADPH fluorescence slope is -2.6e-05 (inactive).
